Test results as given in ChEMBL document CHEMBL4190388, “Discovery and Optimization of Indolyl-Containing 4-Hydroxy-2-Pyridone Type II DNA Topoisomerase Inhibitors Active against Multidrug Resistant Gram-negative Bacteria” (J Med Chem, 2018).
In brackets after ≈: the same amount, converted by molar mass.

What was measured:
Escherichia coli [1] = assay: Selectivity ratio of MIC for wild type Escherichia coli ATCC 25922 in presence of HSA to MIC for wild type Escherichia coli ATCC 25922; type: functional
Escherichia coli [2] = assay: Antibacterial activity against fluoroquinolone resistant Escherichia coli SKM18 by CLSI M100-S17 protocol based method; type: functional
Acinetobacter baumannii [3] = assay: Antibacterial activity against fluoroquinolone resistant Acinetobacter baumannii isolate MMX2240 by CLSI M100-S17 protocol based method; type: functional
Klebsiella pneumoniae = assay: Antibacterial activity against wild type Klebsiella pneumoniae ATCC 35657 by CLSI M100-S17 protocol based method; type: functional
Escherichia coli [4] = assay: Antibacterial activity against wild type Escherichia coli ATCC 25922 by CLSI M100-S17 protocol based method; type: functional
Acinetobacter baumannii [5] = assay: Antibacterial activity against wild type Acinetobacter baumannii ATCC BAA-747 by CLSI M100-S17 protocol based method; type: functional
Escherichia coli [6] = assay: Antibacterial activity against wild type Escherichia coli ATCC 25922 in presence of HSA by CLSI M100-S17 protocol based method; type: functional
Escherichia coli [7] = assay: Antibacterial activity against quinolone resistance Escherichia coli isolate ELZ4251 harboring gyrA/parC mutant by CLSI M100-S17 protocol based method; type: functional
[8] = Inhibition of His tagged Escherichia coli ATCC 25922 DNA gyrase A expressed in Escherichia coli BL21 (DE3) pLysS cells assessed as reduction in enzyme-mediated supercoiling of relaxed plasmid DNA pNO1 after 30 mins in presence of biotinylated TFO1 by fluorescence assay
[9] = Inhibition of Escherichia coli DNA topoisomerase 4 assessed as reduction in decatenation activity using kinetoplast concatenated DNA as substrate after 30 mins by picogreen dye based fluorescence assay
Acinetobacter baumannii [10] = assay: Antibacterial activity against wild type Acinetobacter baumannii by broth microdilution method; type: functional
In short: (§1)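 MICs were determined by CLSI broth methods, except that organisms were grown in brain–heart–infusion medium. The panel comprised wild-type and resistant E. coli and A. baumannii strains, including 12 strains whose details are given by reference.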

Acinetobacter baumannii [11] = assay: Antibacterial activity against multidrug resistant Acinetobacter baumannii by broth microdilution method; type: functional; conditions: Acinetobacter baumannii; in short: as §1
Escherichia coli [12] = assay: Antibacterial activity against multidrug resistant Escherichia coli by broth microdilution method; type: functional; conditions: Escherichia coli; in short: as §1
Escherichia coli [13] = assay: Antibacterial activity against quinolone resistant Escherichia coli by broth microdilution method; type: functional; conditions: Escherichia coli; in short: as §1
Acinetobacter baumannii [14] = assay: Antibacterial activity against carbapenem resistant Acinetobacter baumannii by broth microdilution method; type: functional; conditions: Acinetobacter baumannii; in short: as §1
Escherichia coli [15] = assay: Antibacterial activity against beta-lactam resistant Escherichia coli by broth microdilution method; type: functional; conditions: Escherichia coli; in short: as §1
Escherichia coli [16] = assay: Antibacterial activity against wild type Escherichia coli by broth microdilution method; type: functional; in short: as §1
Acinetobacter baumannii [17] = assay: Antibacterial activity against aminoglycoside resistant Acinetobacter baumannii by broth microdilution method; type: functional; conditions: Acinetobacter baumannii; in short: as §1
Acinetobacter baumannii [18] = assay: Antibacterial activity against beta-lactam resistant Acinetobacter baumannii by broth microdilution method; type: functional; conditions: Acinetobacter baumannii; in short: as §1
Acinetobacter baumannii [19] = assay: Antibacterial activity against quinolone resistant Acinetobacter baumannii by broth microdilution method; type: functional; conditions: Acinetobacter baumannii; in short: as §1
Escherichia coli [20] = assay: Antibacterial activity against aminoglycoside resistant Escherichia coli by broth microdilution method; type: functional; conditions: Escherichia coli; in short: as §1

For CCNCc1cc2cc3c(cc2n1C)SCCc1c-3[nH]c(=O)c(C(=O)O)c1O, the Ratio (Escherichia coli [1]) was 8 - 16, the MIC (Escherichia coli [2]) was 0.5 µg/mL (≈ 1.25 µM) and the MIC (Acinetobacter baumannii [3]) was 3.9 µg/mL (≈ 9.76 µM). It also gave an MIC (Klebsiella pneumoniae) of 1 µg/mL (≈ 2.5 µM), an MIC (Escherichia coli [4]) of 1 µg/mL (≈ 2.5 µM) and an MIC (Acinetobacter baumannii [5]) of 3.9 µg/mL (≈ 9.76 µM). The MIC (Escherichia coli [6]) was 15.6 µg/mL and the MIC (Escherichia coli [7]) was 1.6 µg/mL (≈ 4.01 µM).
With CNCc1cc2cc3c(cc2n1C)CCCc1c-3[nH]c(=O)c(C(=O)O)c1O the Ratio (Escherichia coli [1]) was 4 - 16, the MIC (Escherichia coli [2]) was 0.39 µg/mL (≈ 1.06 µM) and the MIC (Acinetobacter baumannii [3]) was 1.6 µg/mL (≈ 4.35 µM). For the same molecule, the MIC (Klebsiella pneumoniae) was 0.39 µg/mL (≈ 1.06 µM), the MIC (Escherichia coli [4]) was 0.39 µg/mL (≈ 1.06 µM) and the MIC (Acinetobacter baumannii [5]) was 1.6 µg/mL (≈ 4.35 µM). It also gave an IC50 [8] of 100 nM, an IC50 [9] of 3700 nM and an MIC (Escherichia coli [6]) of 3.1 µg/mL. For the same molecule, the MIC (Escherichia coli [7]) was 0.8 µg/mL (≈ 2.18 µM).
With CCc1c(-c2ccc3c(c2)cc(C)n3C)[nH]c(=O)c(C(=O)O)c1O the Ratio (Escherichia coli [1]) was greater than 40, the MIC (Escherichia coli [2]) was greater than 62.5 µg/mL and the MIC (Escherichia coli [4]) was 1.6 µg/mL (≈ 4.9 µM). It also gave an MIC (Escherichia coli [6]) greater than 62.5 µg/mL and an MIC (Escherichia coli [7]) of 62.5 µg/mL (≈ 192 µM).
With CC(C)NCc1cc2cc3c(cc2n1C)SCCc1c-3[nH]c(=O)c(C(=O)O)c1O the Ratio (Escherichia coli [1]) was 8 - 16, the MIC (Escherichia coli [2]) was 1 µg/mL (≈ 2.42 µM) and the MIC (Acinetobacter baumannii [3]) was 3.9 µg/mL (≈ 9.43 µM). The MIC (Klebsiella pneumoniae) was 2 µg/mL (≈ 4.84 µM), the MIC (Escherichia coli [4]) was 2 µg/mL (≈ 4.84 µM) and the MIC (Acinetobacter baumannii [5]) was 2 µg/mL (≈ 4.84 µM). For the same molecule, the MIC (Escherichia coli [6]) was 15.6 µg/mL and the MIC (Escherichia coli [7]) was 3.1 µg/mL (≈ 7.5 µM).
Work on CCNCc1cc2cc(-c3[nH]c(=O)c(C(=O)O)c(O)c3CC)ccc2n1C yielded an MIC50 (Acinetobacter baumannii [10]) of 2 µg/mL (≈ 5.41 µM), an MIC90 (Acinetobacter baumannii [10]) of 16 µg/mL (≈ 43.3 µM) and an MIC50 (Acinetobacter baumannii [11]) of 2 µg/mL (≈ 5.41 µM). It also gave an MIC90 (Acinetobacter baumannii [11]) of 16 µg/mL (≈ 43.3 µM), an MIC (Acinetobacter baumannii [11]; read-out: MIC) of 0.5 to 32 µg/mL (≈ 1.35 to 86.6 µM) and an MIC (Escherichia coli [2]) of 1.6 µg/mL (≈ 4.33 µM). It also gave an MIC (Acinetobacter baumannii [3]) of 6.3 µg/mL (≈ 17.1 µM), an MIC50 (Escherichia coli [12]) of 1 µg/mL (≈ 2.71 µM) and an MIC90 (Escherichia coli [12]) of 4 µg/mL (≈ 10.8 µM). It also gave an MIC (Escherichia coli [12]; read-out: MIC) of 0.25 to 4 µg/mL (≈ 0.677 to 10.8 µM), an MIC (Klebsiella pneumoniae) of 0.39 µg/mL (≈ 1.06 µM) and an MIC50 (Escherichia coli [13]) of 1 µg/mL (≈ 2.71 µM). It also gave an MIC90 (Escherichia coli [13]) of 4 µg/mL (≈ 10.8 µM), an MIC (Escherichia coli [13]; read-out: MIC) of 0.25 to 4 µg/mL (≈ 0.677 to 10.8 µM) and an MIC50 (Acinetobacter baumannii [14]) of 2 µg/mL (≈ 5.41 µM). It also gave an MIC90 (Acinetobacter baumannii [14]) of 16 µg/mL (≈ 43.3 µM), an MIC (Acinetobacter baumannii [14]; read-out: MIC) of 0.5 to 32 µg/mL (≈ 1.35 to 86.6 µM) and an MIC50 (Escherichia coli [15]) of 1 µg/mL (≈ 2.71 µM). For the same molecule, the MIC90 (Escherichia coli [15]) was 4 µg/mL (≈ 10.8 µM), the MIC (Escherichia coli [15]; read-out: MIC) was 0.25 to 4 µg/mL (≈ 0.677 to 10.8 µM) and the MIC50 (Escherichia coli [16]) was 1 µg/mL (≈ 2.71 µM). For the same molecule, the MIC90 (Escherichia coli [16]) was 4 µg/mL (≈ 10.8 µM), the MIC (Escherichia coli [4]) was 0.39 µg/mL (≈ 1.06 µM) and the MIC50 (Acinetobacter baumannii [17]) was 2 µg/mL (≈ 5.41 µM). The MIC90 (Acinetobacter baumannii [17]) was 16 µg/mL (≈ 43.3 µM), the MIC (Acinetobacter baumannii [17]; read-out: MIC) was 0.5 to 32 µg/mL (≈ 1.35 to 86.6 µM) and the MIC (Acinetobacter baumannii [5]) was 0.78 µg/mL (≈ 2.11 µM). For the same molecule, the MIC50 (Acinetobacter baumannii [18]) was 2 µg/mL (≈ 5.41 µM), the MIC90 (Acinetobacter baumannii [18]) was 16 µg/mL (≈ 43.3 µM) and the MIC (Acinetobacter baumannii [18]; read-out: MIC) was 0.5 to 32 µg/mL (≈ 1.35 to 86.6 µM). For the same molecule, the IC50 [8] was 300 nM, the IC50 [9] was 3300 nM and the MIC50 (Acinetobacter baumannii [19]) was 2 µg/mL (≈ 5.41 µM). The MIC90 (Acinetobacter baumannii [19]) was 16 µg/mL (≈ 43.3 µM), the MIC (Acinetobacter baumannii [19]; read-out: MIC) was 0.5 to 32 µg/mL (≈ 1.35 to 86.6 µM) and the MIC (Escherichia coli [6]) was 1.6 µg/mL. The MIC (Escherichia coli [7]) was 3.1 µg/mL (≈ 8.39 µM), the MIC50 (Escherichia coli [20]) was 1 µg/mL (≈ 2.71 µM) and the MIC90 (Escherichia coli [20]) was 4 µg/mL (≈ 10.8 µM). The MIC (Escherichia coli [20]; read-out: MIC) was 0.25 to 4 µg/mL (≈ 0.677 to 10.8 µM).
With CCc1c(-c2ccc3c(c2)cc(CN(C)C)n3C)[nH]c(=O)c(C(=O)O)c1O the Ratio (Escherichia coli [1]) was 2 - 4, the MIC (Escherichia coli [2]) was 6.3 µg/mL (≈ 17.1 µM) and the MIC (Acinetobacter baumannii [3]) was 3.1 µg/mL (≈ 8.39 µM). For the same molecule, the MIC (Klebsiella pneumoniae) was 0.78 µg/mL (≈ 2.11 µM), the MIC (Escherichia coli [4]) was 0.39 µg/mL (≈ 1.06 µM) and the MIC (Acinetobacter baumannii [5]) was 0.78 µg/mL (≈ 2.11 µM). It also gave an MIC (Escherichia coli [6]) of 3.1 µg/mL and an MIC (Escherichia coli [7]) of 6.3 µg/mL (≈ 17.1 µM).
With CNCc1cc2cc3c(cc2n1C)SCCc1c-3[nH]c(=O)c(C(=O)O)c1O the Ratio (Escherichia coli [1]) was 8 - 16, the MIC (Escherichia coli [2]) was 0.49 µg/mL (≈ 1.27 µM) and the MIC (Acinetobacter baumannii [3]) was 7.8 µg/mL (≈ 20.2 µM). It also gave an MIC (Klebsiella pneumoniae) of 1 µg/mL (≈ 2.59 µM), an MIC (Escherichia coli [4]) of 1 µg/mL (≈ 2.59 µM) and an MIC (Acinetobacter baumannii [5]) of 3.9 µg/mL (≈ 10.1 µM). For the same molecule, the MIC (Escherichia coli [6]) was 7.8 µg/mL and the MIC (Escherichia coli [7]) was 1.6 µg/mL (≈ 4.15 µM).
For CNCc1cc2c3c(ccc2n1C)-c1[nH]c(=O)c(C(=O)O)c(O)c1CCC3, the MIC (Escherichia coli [2]) was 6.3 µg/mL (≈ 17.1 µM), the MIC (Escherichia coli [4]) was greater than 12.5 µg/mL and the IC50 [8] was 1000 nM. The IC50 [9] was 27900 nM.
In the case of CCc1c(-c2ccc3c(ccn3C)c2)[nH]c(=O)c(C(=O)O)c1O, the Ratio (Escherichia coli [1]) is reported as greater than 40, the MIC (Escherichia coli [2]) is reported as 3.1 µg/mL (≈ 9.93 µM) and the MIC (Acinetobacter baumannii [3]) is reported as 0.78 µg/mL (≈ 2.5 µM). For the same molecule, the MIC (Klebsiella pneumoniae) was 3.1 µg/mL (≈ 9.93 µM), the MIC (Escherichia coli [4]) was 0.78 µg/mL (≈ 2.5 µM) and the MIC (Acinetobacter baumannii [5]) was 0.78 µg/mL (≈ 2.5 µM). The MIC (Escherichia coli [6]) was greater than 62.5 µg/mL and the MIC (Escherichia coli [7]) was 6.3 µg/mL (≈ 20.2 µM).
